Only some compounds are listed: those with a hit (about 4.1% of all), similar ones and a draw of the others.
ROMK mod: human ROMK K+ channel modulation, primary screen; AID 1918; Tet-inducible ROMK, thallium flux fluorescence; actives lie on both sides; 2% of 130,000 active; B-score at 10 µM; P48048;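 active means signal ratio slope over the read window, or its plate-corrected B-score, at least 3 SD from the plate mean, either direction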;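 further: B-score of the F/F0 ratio slope over 7 to 12 s after thallium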
Dynein transport: dynein cargo transport inhibition; 3617.4 mouse cells, GR-EGFP nuclear translocation imaging; test concentration mostly 20 µM; stimulated with dexamethasone, 1 µM; stronger effect = lower value; z-score, hits read low; 0.47% of 220,000 active;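 active means plate z-score of nuclear minus cytoplasmic receptor signal below a set negative limit, without overly bright fluorescence or cell loss, cut at about -3.5 in these data, passing the limit was not always enough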;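 further: z-score of nuclear minus cytoplasmic ring GR-EGFP intensity difference per well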
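Buffer or medium: Induction medium lacking tetracycline, stripped serum | Also added: Dexamethasone agonist, 1.0 µM final, for 30 min | Timing: 48 h induction, 1 h compound, 30 min dex at 37 °C | Detection: Formaldehyde fixation, Hoechst nuclear stain, 10x automated fluorescence imaging | Measure: Nuclear versus cytoplasmic GR-EGFP signal, averaged per well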
Autophagy HCS: alters autophagy in cells; 0.98% of 190,000 active; MEF GFP-LC3 puncta imaging; test concentration mostly 10 µM; calls only at 10 µM (by protocol);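 active means percentage of spot-positive cells more than 3 SD above its plate mean, without a fluorescence outlier flag or 80% toxicity; inconclusive means no clear call, values can overlap the other calls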;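 further: spot-positive cell cutoff set from DMSO-treated cells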
KCC2 mod: modulates chloride dependent transport by human KCC2; KCC2 cells, thallium flux FluoZin-2 fluorescence; B-score of Tl+ flux slope (higher = more flux/activation; lower = inhibition) at 10 µM; 2.2% of 190,000 active; AID 1456;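 active means thallium flux slope and its plate-corrected score both differing from the plate sample mean at a set confidence after two filtering rounds, in either direction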;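 further: slope of fluorescence scaled to starting intensity during 10 to 20 s after thallium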
Redox H2O2 prof: compounds producing H2O2 with reducing agent – biochemical, NIH compound library profiling, artefact control for MLSCN library redox annotation, primary screen; DTT-dependent redox cycling H2O2, phenol red/HRP absorbance; 100% = 100 µM peroxide control, 0% = buffer; AID 878; activation, % at 10 µM; 0.03% of 200,000 active;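 active means activation of at least 50% relative to the plate's high and low controls in the primary single-dose screen; inactive means activation below 50%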;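 further: compound incubated with DTT at 0.8 mM final as the reducing agent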
KCC2 sec1: confirmation of human KCC2 transport modulators. 15% of 3,700 active. AID 1713. shares compounds with KCC2 mod. HEK293-KCC2, thallium flux, FluoZin2 fluorescence; stronger effect = higher value. normalised thallium flux (F/F0 slope) at 10 µM;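 active means thallium flux slope above the same plate's solvent-only control mean plus 3 SD; inconclusive means the two replicate wells disagree; inactive means no significant difference from solvent-only control wells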
KCC2 bumet counter: bumetanide-insensitive thallium flux in KCC2 cells with ouabain, counter-screen; shares compounds with KCC2 mod; HEK293-KCC2 + bumetanide/ouabain, thallium flux FluoZin2; stronger effect = higher value; normalized thallium flux at 10 µM; 49% of 3,700 active;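 active means thallium entry rate above the same plate's blocked-transporter control wells by more than 3 SD; inconclusive means the two repeat wells disagree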;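 further: raw slope of fluorescence over initial fluorescence between 10 and 20 s after thallium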
KCC2 secondary2: KCC2 (human) modulation, second secondary assay; shares compounds with KCC2 mod; HEK293-KCC2, thallium flux FluoZin2 fluorescence; actives lie on both sides; F/F0 rise rate, 10–20 s post-thallium; normalized thallium flux at 10 µM; 23% of 3,700 active;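 active means thallium flux slope more than 3 SD above or below the plate's solvent-only control mean, mostly below; inconclusive means the two repeat wells disagreed; inactive means no significant shift from solvent-only controls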;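 further: raw slope with 0.1% DMSO as baseline and bumetanide as block control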
HEK293 Tl flux: parental HEK flux effect, counter-screen; shares compounds with KCC2 mod; HEK293 parental cells, thallium flux FluoZin2, ouabain; baseline-ratio fluorescence slope, 10–20 s after thallium; thallium flux rate (normalised fluorescence) at 10 µM; 46% of 3,700 active;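 active means thallium flux rate significantly above the same plate's solvent-only control wells, beyond their mean plus 3 SD; inconclusive means the two replicate wells gave conflicting results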
KCC2 retest ouab: confirmation of human KCC2 modulators with ouabain | shares compounds with KCC2 mod | HEK293-KCC2, thallium flux FluoZin2 fluorescence; bidirectional: low = inhibitor, high = activator | raw Tl+ flux slope (below DMSO = inhibition, above = activation) at 10 µM | 48% of 3,700 active | AID 1717;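 active means thallium flux slope beyond 3 SD from same-plate DMSO control mean in most replicates, usually higher, sometimes lower; inconclusive means repeat tests gave conflicting results; inactive means no significant difference from controls in most replicates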;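 further: slope of initial-normalized fluorescence between seconds 10 and 20 after thallium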
HEK293 Tl flux2: parental HEK flux effect, counter-screen 2. 33% of 3,700 active. thallium flux slope at 10 µM. HEK293 parental, thallium flux FluoZin-2 fluorescence slope. AID 1718. shares compounds with KCC2 mod;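 active means thallium flux slope above the same plate's solvent-control mean plus 3 SD in both duplicate wells; inconclusive means duplicate wells that disagreed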;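 further: run without ouabain in cells lacking the KCC2 cotransporter; slope of fluorescence scaled to its starting value between 10 and 20 s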
* = called active by the depositor; i = inactive; ? = inconclusive; nt = no result shown.

SMILES	ROMK mod	Dynein transport	Autophagy HCS	KCC2 mod	Redox H2O2 prof	KCC2 sec1	KCC2 bumet counter	KCC2 secondary2	HEK293 Tl flux	KCC2 retest ouab	HEK293 Tl flux2
O=C(Cc1cccs1)Nc1cccc(-c2nnc(-c3ccco3)o2)c1	-0.03	-0.084	i	-0.45	-1	nt	nt	nt	nt	nt	nt
CC1CCCN(C(=O)CSc2nnc(-c3c[nH]c4ccccc34)o2)C1 (stereo unspecified)	0.34	-0.16	i	-3.8*	2	0.0056	0.0044	?	0.0076	?	0.0096
Cc1[nH]n(-c2ccccc2)c(=O)c1C=Nc1cccc(F)c1	nt	-0.12	nt	4.6*	nt	0.012	0.033*	0.03	0.016*	0.028	?
COc1ccc(-n2c(SCc3ccc(C#N)cc3)nnc2-c2ccccn2)cc1	nt	0.47	i	0.31	2	nt	nt	nt	nt	nt	nt
O=C(NC(=S)Nc1ccc(N2CCN(C(=O)c3ccccc3)CC2)cc1)c1cccs1	-0.2	0.81	i	3.4*	0	0.01	0.0097*	0.033	0.01*	0.02	0.012
c1cncc(-c2nnc(SCc3cccc4ccccc34)o2)c1	nt	-0.51	i	-4.3*	-1	0.0087	0.0064	0.029	0.0064	0.02	0.0092
COc1ccc(OCC(O)CNC(=O)Nc2cc(F)ccc2C)cc1 (stereo unspecified)	nt	-1.2	nt	-0.057	nt	nt	nt	nt	nt	nt	nt
O=c1c2ccccc2[nH]c(=S)n1CCN1CCc2ccccc2C1	nt	-1.1	nt	58*	nt	0.018*	0.13*	0.03	0.036*	0.069*	0.015*
Nc1nc2ccccc2n1C(=O)c1cccs1	-0.052	0.84	i	0.7	-1	nt	nt	nt	nt	nt	nt
CCOC(=O)c1cnn(-c2ccccc2)c1NC(=O)CN1CCCCC1	-0.19	0.37	nt	0.17	nt	nt	nt	nt	nt	nt	nt
COC1=C/C(=C/c2c(N)n3nc(-c4ccc(C)cc4)sc3nc2=O)C=CC1=O	-1.6	1.5	i	9.8*	0	0.0065	0.063*	?	0.083*	?	0.024*
N#CC(=C=[N-])c1nc2ccccc2nc1-[n+]1cccc(NC(=O)c2cccs2)c1	0.23	-1.1	nt	0.4	nt	nt	nt	nt	nt	nt	nt
CCOc1cc(N2CCOCC2)c(OCC)cc1NC(=O)COc1ncnc2ccccc12	-0.64	-0.32	i	nt	0	nt	nt	nt	nt	nt	nt
CC1=NN(c2ccccc2)C(=O)/C1=C\c1cn(CCC#N)nc1-c1ccc(Cl)cc1	-0.041	1.2	i	-1.9	0	nt	nt	nt	nt	nt	nt
O=C(c1ccccc1SCc1ccc(F)cc1)N1CCOCC1	0.22	0.71	i	-3.5*	0	0.015	?	0.024*	0.0068	0.014*	0.0098
O=C(CSc1nnnn1Cc1ccccc1)Nc1ccc2c(c1)OCCO2	-0.74	3.6	i	-5.1*	1	0.0064	0.005	?	0.0072	?	0.011
Cc1ccc(-c2c[nH]c(=S)n2-c2ccccc2)cc1	0.63	-0.57	i	7.3*	-2	0.012	0.023*	0.037	?	?	?

Compound activity as filed in PubChem BioAssay.
